This is an account of results in ChEMBL document CHEMBL1124369, “Pyrido[3,4-e]-1,2,4-triazines and related heterocycles as potential antifungal agents” (1989).

One may read the MIC as the smallest concentration in the dilution series that meets the test's criterion for growth inhibition.

Assay [1] deals with Candida tropicalis. Briefly: Antifungal activity against Candida tropicalis. The assay is classed as functional. In a few lines: (§1)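 Agar dilution MIC. Twofold serial drug dilutions in yeast nitrogen base medium with 1% dextrose, 0.15% asparagine and 1.5% agar. Agar surfaces inoculated using a Steers multiple inocula replicator, then incubated at 35 °C for 24-48 h. MIC was recorded as the lowest concentration inhibiting visible growth. Amphotericin B, miconazole and nystatin served as controls.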

The test system of assay [2] is Trichophyton rubrum. Nature of the assay: Antifungal activity against Trichophyton rubrum; Range is 16-32. The assay is classed as functional. In a few lines: as §1
Assay [3] deals with Mucor fragilis. Nature of the assay: Antifungal activity against Mucor fragilis. Format: functional. In a few lines: as §1
For assay [4], the system named is Diutina rugosa. Nature of the assay: Antifungal activity against Candida rugosa. Format: functional. In a few lines: as §1
In assay [5] the test system is Candida albicans. Nature of the assay: Antifungal activity against Candida albicans. Format: functional. In a few lines:
as §1

Assay [6] relates to Kluyveromyces marxianus. Briefly: Antifungal activity against Candida pseudotropicalis; Range is 8-16. The assay is classed as functional. In a few lines:
as §1

For assay [7], the system named is Trichophyton benhamiae. Briefly: Antifungal activity against Trichophyton mentagrophytes; Range is 8-32. Format: functional, trychophyton mentagrophytes. In a few lines: as §1
In assay [8] the test system is Aspergillus niger. Briefly: Antifungal activity against Aspergillus niger; Range is 32-128. Format: functional. In a few lines:
as §1

Assay [9] has as its system Candida albicans. Nature of the assay: Antifungal activity against Candida stellatoidea. Format: functional. In a few lines: as §1
Assay [10] has as its system Aspergillus niger. Nature of the assay: Antifungal activity against Aspergillus niger; Range is 16-32. Format: functional. In a few lines: as §1
The test system of assay [11] is Candida albicans. Briefly: Antifungal activity against Candida albicans; Range is 16-32. The assay is classed as functional. In a few lines:
as §1

For assay [12], the system named is Trichophyton benhamiae. Nature of the assay: Antifungal activity against Trichophyton mentagrophytes. The assay is classed as functional, trychophyton mentagrophytes. In a few lines: as §1
For assay [13], the system named is Kluyveromyces marxianus. Nature of the assay: Antifungal activity against Candida pseudotropicalis. Format: functional. In a few lines: as §1
In assay [14] the test system is Trichophyton rubrum. Briefly: Antifungal activity against Trichophyton rubrum. Format: functional. In a few lines:
as §1

Assay [15] deals with Candida parapsilosis. Nature of the assay: Antifungal activity against Candida parapsilosis. The assay is classed as functional. In a few lines: as §1
In assay [16] the test system is Kluyveromyces marxianus. Briefly: Antifungal activity against Candida pseudotropicalis; Range is 2-4. Format: functional. In a few lines:
as §1

The subject of assay [17] is Aspergillus niger. Nature of the assay: Antifungal activity against Aspergillus niger; Range is 8-16. The assay is classed as functional. In a few lines:
as §1

The subject of assay [18] is Candida tropicalis. Nature of the assay: Antifungal activity against Candida tropicalis; Range is 4-8. Format: functional. In a few lines: as §1
In assay [19] the test system is Trichophyton rubrum. Nature of the assay: Antifungal activity against Trichophyton rubrum; Range is 2-4. Format: functional. In a few lines: as §1
Assay [20] concerns Trichophyton benhamiae. Briefly: Antifungal activity against Trichophyton mentagrophytes; Range is 4-8. Format: functional, trychophyton mentagrophytes. In a few lines: as §1
Assay [21] relates to Candida albicans. Briefly: Antifungal activity against Candida albicans; Range is 8-16. Format: functional. In a few lines:
as §1

Assay [22] deals with Candida tropicalis. Nature of the assay: Antifungal activity against Candida tropicalis; Range is 8-16. The assay is classed as functional. In a few lines: as §1
Assay [23] deals with Aspergillus niger. Briefly: Antifungal activity against Aspergillus niger; Range is 32-64. The assay is classed as functional. In a few lines: as §1
Assay [24] concerns Candida tropicalis. Nature of the assay: Antifungal activity against Candida tropicalis; Range is 4-16. Format: functional. In a few lines: as §1
The test system of assay [25] is Trichophyton rubrum. Nature of the assay: Antifungal activity against Trichophyton rubrum; Range is 1-2. The assay is classed as functional. In a few lines:
as §1

Assay [26] has as its system Aspergillus niger. Briefly: Antifungal activity against Aspergillus niger. The assay is classed as functional. In a few lines:
as §1

For assay [27], the system named is Trichophyton benhamiae. Nature of the assay: Antifungal activity against Trichophyton mentagrophytes; Range is 16-32. The assay is classed as functional. The conditions noted are these: trychophyton mentagrophytes.
The subject of assay [28] is Candida albicans. Nature of the assay: Antifungal activity against Candida albicans; Range is 64-128. Format: functional. In a few lines:
as §1

The test system of assay [29] is Trichophyton rubrum. Briefly: Antifungal activity against Trichophyton rubrum; Range is 8-32. Format: functional.
The subject of assay [30] is Trichophyton rubrum. Nature of the assay: Antifungal activity against Trichophyton rubrum; Range is 4-8. The assay is classed as functional. In a few lines: as §1

In brackets after ≈: the same amount, converted by molar mass.

In the case of `Cc1cc2nnc(C)nc2c(C)n1`, the MIC in [1] amounted to 32 mg/L (≈ 184 µM); in [2] it was 16 mg/L (≈ 91.8 µM); in assay [3], 16 mg/L (≈ 91.8 µM); in assay [4] it was 64 mg/L (≈ 367 µM); in assay [5], 8 mg/L (≈ 45.9 µM); in assay [6], 8 mg/L (≈ 45.9 µM). Further, the MIC in [7] was found to be 8 mg/L (≈ 45.9 µM); in assay [8], 32 mg/L (≈ 184 µM); in [9] it was 64 mg/L (≈ 367 µM).

For `Fc1ccc(-c2nnc3ccncc3n2)c(F)c1`, the MIC in assay [10] was 16 mg/L (≈ 65.5 µM); in assay [11], 16 mg/L (≈ 65.5 µM); in [1], 16 mg/L (≈ 65.5 µM); in assay [12], 8 mg/L (≈ 32.8 µM); in assay [13] it was 32 mg/L (≈ 131 µM); in assay [14] it was 2 mg/L (≈ 8.19 µM). Besides, the MIC in assay [15] (Lodderomyces parapsilosis) is 16 mg/L (≈ 65.5 µM).

As to `c1cc(-c2nnc3ccncc3n2)ccn1`, the MIC in assay [12] came to 4 mg/L (≈ 19.1 µM); in [16], 2 mg/L (≈ 9.56 µM); in [3], 32 mg/L (≈ 153 µM); in assay [17], 8 mg/L (≈ 38.2 µM); in assay [4], 32 mg/L (≈ 153 µM); in assay [5] it was 8 mg/L (≈ 38.2 µM). For the same compound, the MIC in [18] came out at 4 mg/L (≈ 19.1 µM); in [19] it was 2 mg/L (≈ 9.56 µM); in [15] (Lodderomyces parapsilosis), 8 mg/L (≈ 38.2 µM); in assay [9] it was 32 mg/L (≈ 153 µM).

Regarding `Fc1ccc(-c2nnc3ccncc3n2)cc1`, the MIC stood at 16 mg/L (≈ 70.7 µM) in assay [10]; 4 mg/L (≈ 17.7 µM) in assay [20]; 8 mg/L (≈ 35.4 µM) in assay [21]; 8 mg/L (≈ 35.4 µM) in assay [22]; 64 mg/L (≈ 283 µM) in assay [3]; 8 mg/L (≈ 35.4 µM) in assay [4]. Further, the MIC in assay [13] was 8 mg/L (≈ 35.4 µM); in [14], 4 mg/L (≈ 17.7 µM); in assay [15] (Lodderomyces parapsilosis), 8 mg/L (≈ 35.4 µM); in assay [9], 8 mg/L (≈ 35.4 µM).

Regarding `CN(C)c1ccc(-c2nnc3ccncc3n2)cc1`, the MIC in assay [1] is 64 mg/L (≈ 255 µM); in assay [12], 8 mg/L (≈ 31.8 µM); in [5], 64 mg/L (≈ 255 µM); in [8] it was 32 mg/L (≈ 127 µM); in assay [13], 32 mg/L (≈ 127 µM); in [19], 2 mg/L (≈ 7.96 µM). It took 64 mg/L (≈ 255 µM) to inhibit growth in assay [15] (Lodderomyces parapsilosis) (MIC).

Consider `Fc1ccc(-c2nnc3ccncc3n2)cc1F`, for which the MIC in assay [23] is 32 mg/L (≈ 131 µM); in assay [12] it was 4 mg/L (≈ 16.4 µM); in assay [24] it was 4 mg/L (≈ 16.4 µM); in [5], 16 mg/L (≈ 65.5 µM); in [25] it was 1 mg/L (≈ 4.09 µM); in assay [13], 8 mg/L (≈ 32.8 µM). In [15] (Lodderomyces parapsilosis), the MIC was 16 mg/L (≈ 65.5 µM).

In the case of NYSTATIN, the MIC in assay [26] is 16 mg/L; in assay [1], 16 mg/L; in assay [3], 16 mg/L; in assay [4], greater than 128 mg/L; in assay [5], 16 mg/L; in assay [27] it was 16 mg/L. Also, the MIC in [13] was 8 mg/L; in assay [14] it was 32 mg/L; in assay [15], 16 mg/L; in assay [9], greater than 128 mg/L.

Consider `FC(F)(F)c1ccc(-c2nnc3ccncc3n2)cc1`, for which the MIC in [26] was 128 mg/L (≈ 463 µM); in assay [1], 128 mg/L (≈ 463 µM); in assay [28] it was 64 mg/L (≈ 232 µM); in [29] it was 8 mg/L (≈ 29 µM); in [12], 64 mg/L (≈ 232 µM); in assay [3] it was greater than 128 mg/L. In addition, the MIC in assay [4] was greater than 128 mg/L; in assay [13] it was 128 mg/L (≈ 463 µM); in assay [15] (Lodderomyces parapsilosis), 128 mg/L (≈ 463 µM); in assay [9], greater than 128 mg/L.

`COc1cc(-c2nnc3ccncc3n2)cc(OC)c1OC`: the MIC in assay [26] was found to be 128 mg/L (≈ 429 µM); in assay [1], 128 mg/L (≈ 429 µM); in assay [28], 64 mg/L (≈ 215 µM); in assay [3] it was 128 mg/L (≈ 429 µM); in assay [4] it was 128 mg/L (≈ 429 µM); in assay [13], 64 mg/L (≈ 215 µM). The same compound displayed a minimum inhibitory concentration (MIC) in assay [9] of 128 mg/L (≈ 429 µM).

As to `c1ccc2c(c1)ncc1ncnnc12` [STRINOLINE], the MIC in [1] amounted to 16 mg/L (≈ 87.8 µM); in assay [21], 8 mg/L (≈ 43.9 µM); in assay [12] it was 4 mg/L (≈ 22 µM); in assay [17] it was 8 mg/L (≈ 43.9 µM); in [30], 4 mg/L (≈ 22 µM); in [13], 8 mg/L (≈ 43.9 µM). In assay [15] (Lodderomyces parapsilosis), this compound registered an MIC of 16 mg/L (≈ 87.8 µM).
